≈ marks a conversion by molar mass, not a printed value.
Assays:
Assay type in all cases: functional
Pseudomonas aeruginosa = test: Antimicrobial activity against Pseudomonas aeruginosa PA0905
Outline: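 The clinical urine isolate was collected in 2005 in Sorocaba, Brazil. Aminoglycoside MICs were determined by CLSI agar dilution, with E. coli ATCC 25922 as the control strain. β-Lactam, ciprofloxacin and colistin MICs were determined by Etest.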

Escherichia coli [1] = test: Antimicrobial activity against Escherichia coli XL1-Blue pPA95S29
Outline: (§1)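 Aminoglycoside MICs were determined by CLSI agar dilution, with E. coli ATCC 25922 as the control strain. The host was E. coli XL1-Blue carrying pBluescript II SK(+), either as vector alone or as a ligated Sau3AI partial digest of the cloned resistance plasmid. Transformants were selected on LB agar with 50 μg/ml ampicillin plus 10 μg/ml amikacin.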

Escherichia coli [2] = test: Antimicrobial activity against Escherichia coli XL1-Blue [pBluescript 2 SK(+); outline: as §1

Compound | MIC (Pseudomonas aeruginosa) [µg/mL] | MIC (Escherichia coli [1]) [µg/mL] | MIC (Escherichia coli [2]) [µg/mL]
CN[C@@H]1[C@@H](O[C@H]2O[C@H](CO)[C@@H](N)[C@H](O)[C@H]2O)OC2C[C@@H](N)[C@@H](O[C@H]3[C@H](O)[C@@H](O)[C@H](N)C[C@@H]3N)OC2[C@@H]1O (some centres undefined) [APRAMYCIN] | 32 (≈ 59.3 µM) | 2 (≈ 3.71 µM) | 2 (≈ 3.71 µM)
NCC[C@H](O)C(=O)N[C@@H]1C[C@H](N)[C@@H](O[C@H]2O[C@H](CN)[C@@H](O)[C@H](O)[C@H]2O)[C@H](O)[C@H]1O[C@H]1O[C@H](CO)[C@@H](O)[C@H](N)[C@H]1O [AMIKACIN] | > 256 | > 256 | 0.5 (≈ 0.854 µM)
C[C@H]1[C@H](NC(=O)/C(=N\OC(C)(C)C(=O)O)c2csc(N)n2)C(=O)N1S(=O)(=O)O [AZTREONAM] | 8 (≈ 18.4 µM) | – | –
O=C(O)c1cn(C2CC2)c2cc(N3CCNCC3)c(F)cc2c1=O [CIPROFLOXACIN] | > 32 | – | –
C[C@@H](O)[C@H]1C(=O)N2C(C(=O)O)=C(SCCNC=N)C[C@H]12 [IMIPENEM ANHYDROUS] | > 32 | – | –
NCC[C@H](O)C(=O)N[C@@H]1C[C@H](N)[C@@H](O[C@H]2O[C@H](CN)CC[C@H]2N)[C@H](O)[C@H]1O[C@H]1O[C@H](CO)[C@@H](O)[C@H](N)[C@H]1O [ARBEKACIN] | > 256 | > 256 | 0.25 (≈ 0.452 µM)
NC[C@H]1O[C@H](O[C@H]2[C@H](O)[C@@H](O[C@H]3O[C@H](CO)[C@@H](O)[C@H](N)[C@H]3O)[C@H](N)C[C@@H]2N)[C@H](N)C[C@@H]1O [TOBRAMYCIN] | 256 (≈ 548 µM) | 64 (≈ 137 µM) | 0.06 (≈ 0.128 µM)
CN[C@@H]1[C@H](O[C@H]2[C@H](O[C@H]3[C@H](O)[C@@H](O)[C@H](N=C(N)N)[C@@H](O)[C@@H]3N=C(N)N)O[C@@H](C)[C@]2(O)C=O)O[C@@H](CO)[C@H](O)[C@H]1O [STREPTOMYCIN] | 128 (≈ 220 µM) | 1 (≈ 1.72 µM) | 0.5 (≈ 0.86 µM)
CO/N=C(\C(=O)N[C@@H]1C(=O)N2C(C(=O)[O-])=C(C[N+]3(C)CCCC3)CS[C@H]12)c1csc(N)n1 [CEFEPIME] | > 256 | – | –
CC(C)(O/N=C(\C(=O)N[C@@H]1C(=O)N2C(C(=O)[O-])=C(C[n+]3ccccc3)CS[C@H]12)c1csc(N)n1)C(=O)O [CEFTAZIDIME] | > 256 | – | –
NC[C@@H]1O[C@H](O[C@H]2[C@@H](O)[C@H](O[C@@H]3[C@@H](O)[C@H](N)C[C@H](N)[C@H]3O[C@H]3O[C@H](CN)[C@@H](O)[C@H](O)[C@H]3N)O[C@@H]2CO)[C@H](N)[C@@H](O)[C@@H]1O [FRAMYCETIN] | 64 (≈ 104 µM) | 0.12 (≈ 0.195 µM) | 0.12 (≈ 0.195 µM)
C[C@@H](O)[C@H]1C(=O)N2C(C(=O)O)=C(S[C@@H]3CN[C@H](C(=O)N(C)C)C3)[C@H](C)[C@H]12 [MEROPENEM] | > 32 | – | –
